Assay results taken from PMC10651775 (Blood, 2022).
Structures can show the parent of a compound that is named as a salt.

Experiments:
patients with R/R ATL = experiment: Phase 2 trial of valemetostat: safety; format: in vivo, human
Method in brief: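 Safety population: all patients receiving ≥1 dose of oral test compound, 200 mg once daily, fasting, in continuous 28-day cycles; dose was reduced to 50 mg with strong CYP3A plus P-gp inhibitors. Adverse events were coded with MedDRA version 23.1 and graded by CTCAE version 5.0.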

H3K27 trimethylation = conditions: compared with the EZH2-selective inhibitor tazemetostat; cited from earlier work
[1] = Grade ≥3 hematologic TEAE, % of patients
[2] = hematologic TEAE, all grades, % of patients

Cc1cc(C)c(CNC(=O)c2cc(Cl)c3c(c2C)O[C@@](C)([C@H]2CC[C@H](N(C)C)CC2)O3)c(=O)[nH]1 [valemetostat, Valemetostat tosylate]
TEAEs leading to dose reduction (patients with R/R ATL; 2 patients): 8% | Serious TEAEs (patients with R/R ATL; 8 patients): 32% | Secondary malignancies, including hematologic malignancy or myelodysplastic syndrome (patients with R/R ATL; AE of special interest): not observed | TEAEs that required dose interruption (patients with R/R ATL; Five patients): 20% | anemia (patients with R/R ATL; [1]): 32% | leukopenia (patients with R/R ATL; [1]): 12% | lymphopenia (patients with R/R ATL; [1]): 16% | neutropenia (patients with R/R ATL; [1]): 12% | thrombocytopenia (patients with R/R ATL; [1]): 32% | Grade ≥3 TEAEs (patients with R/R ATL; N = 25): 15 (60.0) n (%) | Grade ≥3 TRAEs (patients with R/R ATL; N = 25): 14 (56.0) n (%) | Serious TEAE (patients with R/R ATL; N = 25): 8 (32.0) n (%) | Serious TRAEs (patients with R/R ATL; N = 25): 7 (28.0) n (%) | TEAEs leading to discontinuation (patients with R/R ATL; N = 25): 2 (8.0) n (%) | TEAEs leading to interruption (patients with R/R ATL; N = 25): 5 (20.0) n (%) | TEAEs leading to reduction (patients with R/R ATL; N = 25): 2 (8.0) n (%) | TRAEs (patients with R/R ATL; N = 25): 24 (96.0) n (%) | TRAEs leading to discontinuation (patients with R/R ATL; N = 25): 2 (8.0) n (%) | TRAEs leading to interruption (patients with R/R ATL; N = 25): 4 (16.0) n (%) | TRAEs leading to reduction (patients with R/R ATL; N = 25): 2 (8.0) n (%) | TEAEs (patients with R/R ATL; N = 25, All AEs): 25 (100.0) n (%) | Alopecia (patients with R/R ATL; TEAE, All grades, N = 25): 10 (40.0) n (%) | Decreased appetite (patients with R/R ATL; TEAE, All grades, N = 25): 5 (20.0) n (%) | Dysgeusia (patients with R/R ATL; TEAE, All grades, N = 25): 9 (36.0) n (%) | Pyrexia (patients with R/R ATL; TEAE, All grades, N = 25): 5 (20.0) n (%) | anemia (patients with R/R ATL; TEAE, All grades, N = 25): 13 (52.0) n (%) | leukopenia (patients with R/R ATL; TEAE, All grades, N = 25): 5 (20.0) n (%) | lymphopenia (patients with R/R ATL; TEAE, All grades, N = 25): 6 (24.0) n (%) | neutropenia (patients with R/R ATL; TEAE, All grades, N = 25): 7 (28.0) n (%) | thrombocytopenia (patients with R/R ATL; TEAE, All grades, N = 25): 20 (80.0) n (%) | Alopecia (patients with R/R ATL; TEAE, Grade ≥3, N = 25): 0 n (%) | Decreased appetite (patients with R/R ATL; TEAE, Grade ≥3, N = 25): 2 (8.0) n (%) | Dysgeusia (patients with R/R ATL; TEAE, Grade ≥3, N = 25): 0 n (%) | Pyrexia (patients with R/R ATL; TEAE, Grade ≥3, N = 25): 0 n (%) | anemia (patients with R/R ATL; TEAE, Grade ≥3, N = 25): 8 (32.0) n (%) | leukopenia (patients with R/R ATL; TEAE, Grade ≥3, N = 25): 3 (12.0) n (%) | lymphopenia (patients with R/R ATL; TEAE, Grade ≥3, N = 25): 4 (16.0) n (%) | neutropenia (patients with R/R ATL; TEAE, Grade ≥3, N = 25): 3 (12.0) n (%) | thrombocytopenia (patients with R/R ATL; TEAE, Grade ≥3, N = 25): 8 (32.0) n (%) | discontinued study treatment owing to AEs (patients with R/R ATL; Two patients (cardiac failure, thrombocytopenia)): 8% | patients with thrombocytopenia who required dose modification (patients with R/R ATL; discontinuation 1 patient, dose interruption 2 patients): Three of 20 | median time to recovery (patients with R/R ATL; grade 4 thrombocytopenia, recovery to platelet count ≥25 × 10^9/L): 3 days | anemia (patients with R/R ATL; [2]): 52% | leukopenia (patients with R/R ATL; [2]): 20% | lymphopenia (patients with R/R ATL; [2]): 24% | neutropenia (patients with R/R ATL; [2]): 28% | thrombocytopenia (patients with R/R ATL; [2]): 80% | patients requiring a red blood cell transfusion for anemia (patients with R/R ATL; in vivo): 3 patients | patients requiring platelet transfusions for thrombocytopenia (patients with R/R ATL; in vivo): Five | treatment-related deaths (patients with R/R ATL; in vivo): No treatment-related deaths occurred | patients who experienced grade 4 thrombocytopenia (patients with R/R ATL; platelet count <25 × 10^9/L): 3 patients | H3K27 trimethylation (H3K27 trimethylation): strongly reduced H3K27 trimethylation
